Here are results for eight compounds from ChEMBL document CHEMBL1151255, “Cyclic peptides from a Ruegeria strain of bacteria associated with the sponge Suberites domuncula” (2004).

Molecules are shown by their SMILES. Converted amounts (≈) assume the structure as drawn. The source made the active and inactive calls. Where a SMILES comes first, the peptide text is derived from it.

One test deals with Bacillus spizizenii. The test can be described thus: Antimicrobial activity against Bacillus subtilis subsp. spizizenii. The class given is functional. The method in brief: (§1)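 MIC by twofold serial dilution in duplicate, top concentration 50 μg/mL. Test strains were B. subtilis subsp. spizizenii DSM 347, E. coli DSM 498 and S. cerevisiae DSM 70449. Growth was scored after 48 h at each strain's optimal growth temperature. Gentamycin and nystatin served as controls.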

A further test has as its system Escherichia coli. Kind of test: Antimicrobial activity against Escherichia coli. The class given is functional, organism-based. In a few lines: as §1
The next test has as its system Saccharomyces cerevisiae. Kind of test: Antimicrobial activity against Saccharomyces cerevisiae. The class given is functional, organism-based. The method in brief: as §1

Regarding `O=C(O)CC[C@@H]1NC(=O)[C@@H]2CCCN2C(=O)CNC1=O` (cyclo(Glu-Gly-Pro)), inhibition of growth with Bacillus spizizenii (MIC) required 50 µg/mL (≈ 177 µM). The result with Escherichia coli and in the test with Saccharomyces cerevisiae was inactive.

Turning to `O=C1CCCNC(=O)CN1`, the outcome in the test on Bacillus spizizenii, with Escherichia coli and in the test on Saccharomyces cerevisiae was inactive.

Consider `C[C@@H]1NC(=O)[C@@H]2C[C@@H](O)CN2C1=O`, for which the result in the test with Bacillus spizizenii, in the test with Escherichia coli and with Saccharomyces cerevisiae was inactive.

`O=C(O)CC[C@@H]1NC(=O)[C@@H]2CCCN2C(=O)[C@H](CO)NC(=O)CNC1=O` (cyclo(EGSP)) yielded an MIC in the test on Bacillus spizizenii of 25 µg/mL (≈ 67.5 µM). Besides, the outcome in the test with Escherichia coli and in the test with Saccharomyces cerevisiae was inactive.

Take `O=C1NCC(=O)N2CCC[C@@H]12`: the outcome in the test on Bacillus spizizenii, in the test on Escherichia coli and with Saccharomyces cerevisiae was inactive.

With `O=C(O)CC[C@@H]1NC(=O)[C@@H]2CCCN2C(=O)[C@H](CCC(=O)O)NC(=O)[C@@H]2CCCN2C1=O` (cyclo(EPEP)), the outcome with Bacillus spizizenii, in the test with Escherichia coli and in the test on Saccharomyces cerevisiae was inactive.

In the case of `O=C1[C@@H]2C[C@@H](O)CN2C(=O)[C@@H]2CCCN12`, the outcome with Bacillus spizizenii, in the test on Escherichia coli and in the test on Saccharomyces cerevisiae was inactive.

As for `C[C@@H]1NC(=O)[C@H]2C[C@@H](O)CN2C1=O`, the outcome in the test on Bacillus spizizenii, with Escherichia coli and in the test on Saccharomyces cerevisiae was inactive.

Usually MIC stands for the smallest concentration in the dilution series that meets the test's criterion for growth inhibition. Higher therefore signals weaker potency.
